Assay results published in ChEMBL document CHEMBL1800016, “Novel thiazolidinedione derivatives with anti-obesity effects: dual action as PTP1B inhibitors and PPAR-γ activators” (Bioorg Med Chem Lett, 2010).
Active and inactive are the calls of the source. No cut-off for these calls is given here.

Key:
[1] = target: T1, Peroxisome proliferator-activated receptor gamma (Homo sapiens) (UniProt P37231); experiment: Agonist activity at PPARgamma expressed in HepG2 cells co-expressing PPRE assessed as concentration required for maximal activation after 24 hrs by luciferase reporter gene assay; format: functional, cell-based
T1 sequence (whole entry): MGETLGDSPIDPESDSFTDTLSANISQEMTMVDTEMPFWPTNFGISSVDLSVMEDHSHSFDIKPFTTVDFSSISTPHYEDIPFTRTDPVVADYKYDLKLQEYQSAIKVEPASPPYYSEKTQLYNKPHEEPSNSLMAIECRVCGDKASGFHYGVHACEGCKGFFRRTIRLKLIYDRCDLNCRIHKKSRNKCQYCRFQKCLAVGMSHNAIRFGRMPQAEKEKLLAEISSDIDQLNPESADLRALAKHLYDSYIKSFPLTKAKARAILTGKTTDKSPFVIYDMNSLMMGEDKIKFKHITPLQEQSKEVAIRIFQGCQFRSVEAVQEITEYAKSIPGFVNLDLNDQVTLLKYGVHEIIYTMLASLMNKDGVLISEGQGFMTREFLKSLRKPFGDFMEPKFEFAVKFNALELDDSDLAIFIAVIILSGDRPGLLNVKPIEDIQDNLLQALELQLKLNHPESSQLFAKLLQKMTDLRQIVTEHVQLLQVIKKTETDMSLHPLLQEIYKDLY

[2] = Inhibition of YOP assessed as p-nitrophenol release from pNPP substrate preincubated for 10 mins
Procedure, shortened: (§1)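 IC50 values against the PTP panel, with enzymes prepared as described in the supplementary material. Values are means ± SD of two or more experiments.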

[3] = tested on: Mus musculus; experiment: Toxicity in high fat diet-fed diabetic C57BL/6J Jms Slc mouse model assessed as change in weight of lung at 2.6 mg/day administered with food for 4 weeks; format: organism-based; conditions: in vivo, po, 672 h
Procedure, shortened: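 At the end of the 4 wk in-feed dosing (about 2.6 mg/day/mouse in HFD), liver, kidney and lung weights were compared across the lean LFD, HFD control and treated groups.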

[4] = Selectivity ratio of IC50 for yeast PTP1 to IC50 for PTP1B
[5] = Selectivity ratio of IC50 for TC-PTP to IC50 for PTP1B
[6] = target: T2, Tyrosine-protein phosphatase non-receptor type 1 (Homo sapiens) (UniProt P18031); experiment: Mixed type inhibition of PTP1B expressed in Escherichia coli
T2 sequence (whole entry): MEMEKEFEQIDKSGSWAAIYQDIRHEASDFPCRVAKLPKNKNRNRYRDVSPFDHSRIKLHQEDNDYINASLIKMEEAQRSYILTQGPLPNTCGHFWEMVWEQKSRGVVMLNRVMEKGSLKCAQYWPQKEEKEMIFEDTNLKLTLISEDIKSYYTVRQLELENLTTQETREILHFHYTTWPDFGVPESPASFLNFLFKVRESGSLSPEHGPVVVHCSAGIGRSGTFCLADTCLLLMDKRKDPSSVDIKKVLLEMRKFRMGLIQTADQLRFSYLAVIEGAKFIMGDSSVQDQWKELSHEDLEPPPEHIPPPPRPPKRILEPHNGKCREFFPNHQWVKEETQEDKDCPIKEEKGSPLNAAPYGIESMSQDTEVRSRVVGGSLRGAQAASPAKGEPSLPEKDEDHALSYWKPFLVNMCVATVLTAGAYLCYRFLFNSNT

[7] = target: T3, Tyrosine-protein phosphatase 1 (Saccharomyces cerevisiae S288c, UniProt P25044); experiment: Inhibition of yeast PTP1 expressed in Escherichia coli assessed as p-nitrophenol release from pNPP substrate preincubated for 10 mins; procedure, shortened: as §1
T3 sequence (P25044 whole entry): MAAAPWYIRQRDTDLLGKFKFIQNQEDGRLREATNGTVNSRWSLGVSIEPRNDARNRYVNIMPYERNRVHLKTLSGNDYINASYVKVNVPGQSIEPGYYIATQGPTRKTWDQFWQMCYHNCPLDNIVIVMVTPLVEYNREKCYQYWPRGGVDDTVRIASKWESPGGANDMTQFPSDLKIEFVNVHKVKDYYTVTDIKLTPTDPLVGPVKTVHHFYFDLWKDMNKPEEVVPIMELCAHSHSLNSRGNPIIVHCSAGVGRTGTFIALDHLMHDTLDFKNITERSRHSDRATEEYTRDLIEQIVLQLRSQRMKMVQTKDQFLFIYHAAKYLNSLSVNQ

[8] = tested on: Mus musculus; experiment: Antiobesity activity in high fat diet-fed diabetic C57BL/6J Jms Slc mouse model assessed as decrease in epididymal fat at 2.6 mg/day administered with food for 4 weeks; format: functional
Procedure, shortened: (§2)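 DIO male C57BL/6J Jms Slc mice were fed a 45%-fat HFD for 8 wk, then HFD with 0.1% w/w compound in feed (about 2.6 mg/day/mouse) for 4 wk. A 10%-fat LFD lean group ran throughout. Measures were weight gain, feed efficiency (weight gain/kcal ×100), and epididymal and retroperitoneal fat pad weights. n = 8/group; mean ± SEM; one-way ANOVA.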

[9] = target: T4, Tyrosine-protein phosphatase non-receptor type 1 (Homo sapiens, UniProt P18031); experiment: Inhibition of PTP1B expressed in Escherichia coli assessed as p-nitrophenol release from pNPP substrate preincubated for 10 mins; procedure, shortened: as §1
T4 sequence (P18031 whole entry): T2 sequence (whole entry)

[10] = tested on: Mus musculus; experiment: Antiobesity activity in high fat diet-fed diabetic C57BL/6J Jms Slc mouse model assessed as decrease in serum triglyceride level at 2.6 mg/day administered with food for 4 weeks; format: functional
Procedure, shortened: (§3)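 DIO mice were fed HFD for 8 wk, then HFD containing 0.1% w/w compound (about 2.6 mg/day/mouse) for 4 wk. At the end of feeding, mice were deprived of food overnight. Serum total cholesterol, triglyceride and NEFA were then measured. Values are mean ± SEM.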

[11] = target: T5, Peroxisome proliferator-activated receptor gamma (Homo sapiens, UniProt P37231); experiment: Agonist activity at PPARgamma expressed in HepG2 cells co-expressing PPRE assessed as transcriptional activation after 24 hrs by luciferase reporter gene assay; format: functional, cell-based
T5 sequence (P37231 whole entry): T1 sequence (whole entry)
Procedure, shortened: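 HepG2 cells were transfected with a PPRE-driven luciferase reporter plus CMV-βGal. The basic luciferase reporter without a PPRE site served as the negative control. Compounds were added 6 h after transfection. Cells were lysed 24 h later. Luciferase activity was read on a luminometer and normalized to β-galactosidase for transfection efficiency. Two independent experiments; error as SEM.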

[12] = tested on: Mus musculus; experiment: Antidiabetic activity in high fat diet-fed diabetic C57BL/6J Jms Slc mouse model assessed as normalization of blood glucose level at 2.6 mg/day administered with food for 4 weeks measured 90 mins after last dose by glucose tolerance test; format: functional, organism-based
Procedure, shortened: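 Mice were male C57BL/6J Jms Slc, 5 wk old after 1 wk acclimatization. They were fed a 45%-fat HFD for 8 wk, then HFD with compound mixed in (1.0 g/kg diet, about 2.6 mg/day/mouse, 78 mg/day/kg) for 4 wk. Each mouse was fasted 6 h from the start of the light cycle and fasting glucose was measured. Glucose 1.0 g/kg was then given i.p., with readings at 60 and 90 min.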

[13] = tested on: Mus musculus; experiment: Antiobesity activity in high fat diet-fed diabetic C57BL/6J Jms Slc mouse model assessed as reduction in body weight at 2.6 mg/day administered with food for 4 weeks; format: functional; procedure, shortened: as §2
[14] = tested on: Mus musculus; experiment: Antiobesity activity in high fat diet-fed diabetic C57BL/6J Jms Slc mouse model assessed as decrease in non-esterified free fatty acid level in serum at 2.6 mg/day administered with food for 4 weeks; format: functional; procedure, shortened: as §3

Question: Which Activity [1] does the source give for Cc1ccc(S(=O)(=O)Oc2cc(OCc3ccc(C(F)(F)F)cc3)c(/C=C3\SC(=O)NC3=O)cc2Br)cc1 here?
Answer: 1.5 µM

Question: And the IC50 [2]?
Answer: 3900 nM

Question: What about the Activity [3] of the same compound?
Answer: Non-toxic

Question: And the Ratio IC50 [4]?
Answer: > 10

Question: And the Ratio IC50 [5]?
Answer: > 10

Question: What about the inhibition [6] of the same compound?
Answer: Active

Question: What about the IC50 [7] of the same compound?
Answer: 12000 nM

Question: What about the Activity [8] of the same compound?
Answer: 1.29 g

Question: And the IC50 [9]?
Answer: 1300 nM

Question: And the Activity [10]?
Answer: 76 mg/dL

Question: What about the EC50 [11] of the same compound?
Answer: 340 nM

Question: What about the Activity [12] of the same compound?
Answer: Active

Question: What about the Activity [13] of the same compound?
Answer: 2 g

Question: And the Activity [14]?
Answer: 0.2 mM
